Results published in ChEMBL document CHEMBL1137438, “Small conformationally restricted piperidine N-arylsulfonamides as orally active gamma-secretase inhibitors” (Bioorg Med Chem Lett, 2007).

Assays:
[1] = AUC in rat at 10 mg/kg, po after 0 to 6 hrs; type: ADME, organism-based; set-up: time < 6 hr, dose 10 mg/kg, route oral; conditions: plasma
Mus musculus [2] = test: Plasma A-beta-40 level in Tg CRND8 mouse at 30 mg/kg, sc after 3 hrs; type: functional; conditions: route subcutaneous
How it was run: (§1)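 Tg CRND8 transgenic mice, acute single dose of 30 mpk, oral or sub-cutaneous. Plasma Aβ40 measured 3 h after dosing and expressed as % reduction.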

Mus musculus [3] = test: Plasma A-beta-40 level in Tg CRND8 mouse at 30 mg/kg, po after 3 hrs; type: functional; how it was run: as §1

Compound | AUC at 6 h [1] | Activity (Mus musculus [2]) | Activity (Mus musculus [3])
CC[C@@H]1CCC[C@H](C2(OC(=O)N3CC4CCC(C3)N4CCO)CC2)N1S(=O)(=O)c1ccc(Cl)cc1 (mixture of isomers) | 939 ng·h/mL | 85% | 
CC[C@@H]1CCC[C@H](C2(OC(=O)N3CCN(CCO)[C@@H](C)C3)CC2)N1S(=O)(=O)c1ccc(Cl)cc1 (racemic) | 1870 ng·h/mL |  | 
CC[C@@H]1CCC[C@H](C2(OC(=O)N3CCN(C(C)(C)CO)CC3)CC2)N1S(=O)(=O)c1ccc(Cl)cc1 (racemic) | 892 ng·h/mL | 91% | 96%
CC[C@@H]1CCC[C@H](C2(OC(=O)N3CCN(CCO)C[C@@H]3C)CC2)N1S(=O)(=O)c1ccc(Cl)cc1 (racemic) | 3410 ng·h/mL |  | 
CC[C@@H]1CCC[C@H](C2(OC(=O)N3CCC(CCO)(OC)CC3)CC2)N1S(=O)(=O)c1ccc(Cl)cc1 (racemic) | 81 ng·h/mL |  | 

Now from value to compound, other results behind:

AUC at 6 h [1] | Compound | Activity (Mus musculus [2]) | Activity (Mus musculus [3])
1780 ng·h/mL | CC[C@@H]1CCC[C@H](C2(OC(=O)N3CC4CCC(C3)N4CCO)CC2)N1S(=O)(=O)c1ccc(F)cc1 (mixture of isomers) |  | 
1330 ng·h/mL | CC[C@@H]1CCC[C@H](C2(OC(=O)N3CC4CCC(C3)N4CCO)CC2)N1S(=O)(=O)c1ccc(F)c(F)c1 (mixture of isomers) |  | 
405 ng·h/mL | CC[C@@H]1CCC[C@H](C2(OC(=O)N3CCN(C(C)(C)CO)CC3)CC2)N1S(=O)(=O)c1ccc(F)cc1 (racemic) | 59% | 
296 ng·h/mL | CC[C@@H]1CCC[C@H](C2(OC(=O)N3CCC(N4CCCCC4)CC3)CC2)N1S(=O)(=O)c1cc(F)cc(F)c1 (racemic) |  | 
